Paper PMC8802302 (Journal of Medicinal Chemistry, 2021)

Legend:
PAMPA permeability = assay type: in vitro ADME; details: PBS pH 7.4, 5 h incubation
Procedure, shortened: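 DMSO stocks of test compound were diluted in PBS pH 7.4 and added to the donor side of a precoated PAMPA plate, with PBS pH 7.4 as acceptor, for 5 h. Both compartments were quantified by chemiluminescent nitrogen detection against a calibration curve, with background nitrogen corrected. Effective permeability was calculated from donor and acceptor concentrations, using measured rather than assumed solubility.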

[1] = tested on: 403 wild-type (WT) human kinases; test: DiscoverX scanMAX kinome-wide selectivity screen; assay type: binding; details: 403 WT human kinases; for no. kinases with PoC < 10: DiscoverX scanMAX, 1 μM; for S10 (1 μM): Percentage of screened kinases with PoC values < 10 at 1 μM
TBK1 (NLuc-TBK1) = target: T1, TBK1 (NLuc-TBK1) (Homo sapiens, UniProt Q9UHD2); test: NanoBRET cellular target engagement assay; assay type: cell-based; details: HEK293, 0.5 μM tracer K-5; n = 1 where no error, SEM n = 3
T1 sequence (Q9UHD2 1-729): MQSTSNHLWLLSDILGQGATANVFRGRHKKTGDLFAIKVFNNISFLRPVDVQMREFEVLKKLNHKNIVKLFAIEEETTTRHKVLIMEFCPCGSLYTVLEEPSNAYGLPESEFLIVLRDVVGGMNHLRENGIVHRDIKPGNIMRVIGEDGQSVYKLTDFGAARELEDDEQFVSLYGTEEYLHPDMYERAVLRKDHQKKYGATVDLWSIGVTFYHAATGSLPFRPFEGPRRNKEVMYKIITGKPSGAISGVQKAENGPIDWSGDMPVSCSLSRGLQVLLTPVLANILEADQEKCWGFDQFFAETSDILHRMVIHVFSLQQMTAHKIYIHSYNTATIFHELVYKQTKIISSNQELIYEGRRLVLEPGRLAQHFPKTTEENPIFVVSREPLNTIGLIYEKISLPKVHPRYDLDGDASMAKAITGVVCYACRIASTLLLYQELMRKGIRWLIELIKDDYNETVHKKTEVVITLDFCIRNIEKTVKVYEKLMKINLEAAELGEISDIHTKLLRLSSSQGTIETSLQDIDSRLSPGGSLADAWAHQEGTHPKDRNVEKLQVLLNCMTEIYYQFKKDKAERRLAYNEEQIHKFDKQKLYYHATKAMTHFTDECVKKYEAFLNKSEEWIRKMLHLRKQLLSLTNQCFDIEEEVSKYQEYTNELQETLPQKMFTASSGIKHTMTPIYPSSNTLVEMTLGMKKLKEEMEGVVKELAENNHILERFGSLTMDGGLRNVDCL
Procedure, shortened: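 HEK293 cells were grown in DMEM with 10% FBS at 37 °C under 5% CO2, passaged every 72 h with trypsin and kept below confluency. Cells expressed NanoLuc fusions (DRAK1-NLuc or NLuc-TBK1). Dose–response was run per the manufacturer's protocol, with 0.5 μM tracer K-9 for DRAK1 and 0.5 μM tracer K-5 for TBK1. SEM was reported where assays were repeated.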

16-member kinase panel = test: Eurofins custom enzymatic kinase panel, count of kinases inhibited; assay type: biochemical; details: 16-member Eurofins panel, 1 μM
Procedure, shortened: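 Radiometric kinase assays were run with ATP at Km. Each test compound was tested at a single concentration of 1 μM, in duplicate, against each panel kinase, with results as percent of control. The count is the number of kinases at ≤ 10 PoC, i.e. inhibited ≥ 90%.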

MARK4 (NLuc-MARK4) = target: T2, MARK4 (NLuc-MARK4) (Homo sapiens, UniProt Q96L34); test: NanoBRET cellular target engagement assay; assay type: cell-based; details: HEK293, 0.5 μM tracer K-5; n = 1 where no error, SEM n = 2
T2 sequence (Q96L34 1-752): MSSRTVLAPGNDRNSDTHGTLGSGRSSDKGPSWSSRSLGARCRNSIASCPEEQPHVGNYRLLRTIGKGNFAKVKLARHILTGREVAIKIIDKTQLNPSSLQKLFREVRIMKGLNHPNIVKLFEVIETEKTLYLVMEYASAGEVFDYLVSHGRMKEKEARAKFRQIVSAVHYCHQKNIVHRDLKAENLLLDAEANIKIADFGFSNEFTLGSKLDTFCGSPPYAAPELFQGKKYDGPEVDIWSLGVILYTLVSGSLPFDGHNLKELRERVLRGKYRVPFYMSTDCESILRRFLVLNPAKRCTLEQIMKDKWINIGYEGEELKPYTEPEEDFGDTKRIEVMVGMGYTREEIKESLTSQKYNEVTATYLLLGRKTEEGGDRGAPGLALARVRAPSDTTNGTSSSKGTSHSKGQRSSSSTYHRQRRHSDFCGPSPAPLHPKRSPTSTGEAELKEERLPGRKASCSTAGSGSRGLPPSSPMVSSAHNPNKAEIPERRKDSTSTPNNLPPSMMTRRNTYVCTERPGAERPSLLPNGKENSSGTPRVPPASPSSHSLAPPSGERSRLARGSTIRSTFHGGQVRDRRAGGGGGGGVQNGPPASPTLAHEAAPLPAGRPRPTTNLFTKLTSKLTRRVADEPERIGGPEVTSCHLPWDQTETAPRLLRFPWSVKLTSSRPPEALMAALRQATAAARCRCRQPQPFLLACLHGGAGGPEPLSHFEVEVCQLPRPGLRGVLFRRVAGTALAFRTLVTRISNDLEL

DRAK1 (DRAK1-NLuc) = target: T3, DRAK1 (DRAK1-NLuc) (Homo sapiens, UniProt Q9UEE5); test: NanoBRET cellular target engagement assay; assay type: cell-based; details: HEK293, 0.5 μM tracer K-9; n = 1 where no error, SEM n = 3
T3 sequence (Q9UEE5 1-414): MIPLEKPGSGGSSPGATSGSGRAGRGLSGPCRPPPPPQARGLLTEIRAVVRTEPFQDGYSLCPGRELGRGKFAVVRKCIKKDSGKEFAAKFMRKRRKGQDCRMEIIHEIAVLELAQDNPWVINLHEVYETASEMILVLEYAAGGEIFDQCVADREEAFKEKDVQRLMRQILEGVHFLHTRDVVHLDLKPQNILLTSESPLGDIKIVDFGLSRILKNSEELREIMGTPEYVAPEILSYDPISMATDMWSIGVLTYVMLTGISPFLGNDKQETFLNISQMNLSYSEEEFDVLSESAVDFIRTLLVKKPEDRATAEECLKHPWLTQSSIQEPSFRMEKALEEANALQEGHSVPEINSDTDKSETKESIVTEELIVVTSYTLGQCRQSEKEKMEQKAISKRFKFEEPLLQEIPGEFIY

Structure (SMILES) | Pe (permeability coefficient, PAMPA) (PAMPA permeability) | no. kinases with PoC < 10 [1] | TBK1 NanoBRET IC50 (TBK1 (NLuc-TBK1)) | no. kinases ≤ 10 PoC in enzyme panel (16-member kinase panel) | MARK4 NanoBRET IC50 (MARK4 (NLuc-MARK4)) | S10 (1 μM) [1] | DRAK1 NanoBRET IC50 (DRAK1 (DRAK1-NLuc))
Cc1nn(CC(F)(F)F)cc1Nc1ncc(Br)c(NCc2ccc(S(N)(=O)=O)cc2)n1 [GSK8612, 4-(((5-Bromo-2-((3-methyl-1-(2,2,2-trifluoroethyl)-1H-pyrazol-4-yl)amino)pyrimidin-4-yl)-amino)methyl)benzenesulfonamide, reference compound] | below the limit of quantitation | 8 | submicromolar | 1 |  |  | 
NS(=O)(=O)c1ccc(CNc2nc(Nc3cccc(CN4CCOCC4)c3)ncc2Br)cc1 [Compound 6, 4-(((5-Bromo-2-((3-(morpholinomethyl)phenyl)amino)pyrimidin-4-yl)amino)methyl)benzenesulfonamide] | below the limit of quantitation | 19 |  | 4 |  |  | 
O=C(NCCCNc1nc(Nc2cccc(NC(=O)N3CCCC3)c2)ncc1C1CC1)C1CCC1 [Compound 22, N-(3-((4-((3-(Cyclobutanecarboxamido)propyl)amino)-5-cyclopropylpyrimidin-2-yl)amino)-phenyl)pyrrolidine-1-carboxamide] | low permeability | 30 |  | 9 | submicromolar | 0.074 | submicromolar
Cc1nn(CC(F)(F)F)cc1Nc1ncc(Br)c(NCCCNC(=O)C2CCC2)n1 [Compound 7, N-(3-((5-Bromo-2-((3-methyl-1-(2,2,2-trifluoroethyl)-1H-pyrazol-4-yl)amino)pyrimidin-4-yl)amino)propyl)cyclobutanecarboxamide] |  | 62 | submicromolar | 7 |  | 0.154 | submicromolar
NS(=O)(=O)c1ccc(CNc2nc(Nc3cccc(NC(=O)N4CCCC4)c3)ncc2C2CC2)cc1 [Compound 21, N-(3-((5-Cyclopropyl-4-((4-sulfamoylbenzyl)amino)pyrimidin-2-yl)amino)phenyl)pyrrolidine-1-carboxamide] |  | 1 |  | 1 |  |  | 
Cc1nn(CC(F)(F)F)cc1Nc1ncc(Br)c(NCCc2cnc[nH]2)n1 [Compound 10, N^4-(2-(1H-Imidazol-5-yl)ethyl)-5-bromo-N^2-(3-methyl-1-(2,2,2-trifluoroethyl)-1H-pyrazol-4-yl)pyrimidine-2,4-diamine] |  | 28 |  | 0 |  | 0.069 | 
c1cc(CN2CCOCC2)cc(Nc2ncc(C3CC3)c(NCCc3c[nH]cn3)n2)c1 [Compound 14, N^4-(2-(1H-Imidazol-4-yl)ethyl)-5-cyclopropyl-N^2-(3-(morpholinomethyl)phenyl)pyrimidine-2,4-diamine] | low permeability | 27 |  | 6 | submicromolar | 0.067 | 
Cc1nn(CC(F)(F)F)cc1Nc1nccc(NCCCNC(=O)C2CCC2)n1 [Compound 8, N-(3-((2-((3-Methyl-1-(2,2,2-trifluoroethyl)-1H-pyrazol-4-yl)amino)pyrimidin-4-yl)amino)-propyl)cyclobutanecarboxamide] |  | 1 |  | 0 |  |  | 
CN1CCc2cc(Nc3ncc(C4CC4)c(NCCCNC(=O)C4CCC4)n3)ccc2C1 [MRT68921, reference compound] |  |  |  | 13 |  |  | 
NS(=O)(=O)c1ccc(CNc2nc(Nc3cccc(CN4CCOCC4)c3)ncc2C2CC2)cc1 [Compound 11, 4-(((5-Cyclopropyl-2-((3-(morpholinomethyl)phenyl)amino)pyrimidin-4-yl)amino)methyl)-benzenesulfonamide] | low permeability | 3 |  | 1 |  | 0.007 | 
Cc1nn(CC(F)(F)F)cc1Nc1nccc(NCc2ccc(S(N)(=O)=O)cc2)n1 [Compound 12, 4-(((2-((3-Methyl-1-(2,2,2-trifluoroethyl)-1H-pyrazol-4-yl)amino)pyrimidin-4-yl)amino)methyl)benzenesulfonamide] | below the limit of quantitation | 1 |  | 0 |  |  | 
O=C(Nc1cccc(Nc2ncc(Br)c(NCCc3cnc[nH]3)n2)c1)N1CCCC1 [BX-912, reference compound] | low permeability |  |  | 14 |  |  | 
c1cc(CN2CCOCC2)cc(Nc2nccc(NCCc3cnc[nH]3)n2)c1 [Compound 20, N^4-(2-(1H-Imidazol-5-yl)ethyl)-N^2-(3-(morpholinomethyl)phenyl)pyrimidine-2,4-diamine] |  | 9 |  | 1 |  | 0.022 | 
O=C(NCCCNc1nc(Nc2cccc(CN3CCOCC3)c2)ncc1C1CC1)C1CCC1 [MRT67307, reference compound] |  |  |  | 12 |  |  | submicromolar
